According to ChEMBL document CHEMBL1123837, “1-Amino-substituted 4-methyl-5H-pyrido[3',4':4,5]pyrrolo[3,2-c]pyridines: a new class of antineoplastic agents” (J Med Chem, 1987):
Activity calls are given as the source filed them. The rule behind the calls is not given here.

What was measured:
Calf thymus DNA = assay: Binding affinity for DNA by ethidium bromide displacement assay; type: nucleic-acid assay; conditions: Bos taurus
In short: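 Competitive ethidium bromide displacement with calf thymus DNA at 10 µg/mL in 20 mM Na phosphate buffer, 0.1 M NaCl, 1 mM EDTA, pH 7.4. The apparent DNA affinity constant is given in 10^6 M^-1 ± standard deviation, from 6 values across two independent experiments.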

L1210 = assay: (§1) In vitro cytotoxicity against L1210 cells was determined after 48 hours of incubation; type: functional, Mus musculus; conditions: Mus musculus, L1210, 48 h; read-out: ID50 (the source's name)
In short: (§2)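 Exponentially growing L1210 cells were cultured in RPMI 1640 with 2 mM glutamine, penicillin/streptomycin and 10% fetal calf serum, under 5% CO2 at 37 °C. Drugs dissolved in distilled water were added to cells at 0.8 × 10^5 cells/mL for 48 h, then cells were counted. ID50 was estimated by regression of dose-response data, as the mean of two values from two independent experiments.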

Mus musculus [1] = assay: In vivo antitumor activity was determined against P388 leukemia cells expressed as treated/control at the dose of (1.25-20)mg/kg; IA = Inactive; type: functional, organism-based
In short: (§3)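 Following NCI protocols, 10^6 viable P388 leukemia cells were inoculated ip on day 0 into male or female CDF1 hybrid mice, 10 per test group. Compounds in distilled water were given ip (0.1 mL/10 g body weight) at various doses on days 1–5. T/C = median survival day of treated / median survival day of negative controls × 100.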

Mus musculus [2] = assay: In vivo antitumor activity was determined against P388 leukemia cells expressed as treated/control at the dose of (0.30-60)mg/kg; IA = Inactive; type: functional, organism-based; in short: as §3
Mus musculus [3] = assay: In vivo antitumor activity was determined against P388 leukemia cells expressed as treated/control at the dose of (2.5-20)mg/kg(nontoxic at highest dose tested.); IA = Inactive; type: functional, organism-based; in short: as §3
Mus musculus [4] = assay: In vivo antitumor activity was determined against P388 leukemia cells expressed as treated/control at yhe dose of 2.5-40 mg/kg; IA = Inactive; type: functional, organism-based; in short: as §3
Mus musculus [5] = assay: In vivo antitumor activity was determined against P388 leukemia cells expressed as treated/control at the dose of (5-100)mg/kg (nontoxic at highest dose tested.); IA = Inactive; type: functional, organism-based; in short: as §3
Mus musculus [6] = assay: In vivo antitumor activity was determined against P388 leukemia cells expressed as treated/control at the dose of (5-60)mg/kg; IA = Inactive; type: functional, organism-based; in short: as §3
[7] = as §1; type: cell-based; conditions: mouse, read-out: ID50; in short: as §2
Mus musculus [8] = assay: In vivo antitumor activity was determined against P388 leukemia cells expressed as treated/control at the dose of 40 mg/kg; T = toxic at this dose; type: organism-based; parameters: dose 40 mg/kg; in short: as §3
Mus musculus [9] = assay: In vivo antitumor activity was determined against P388 leukemia cells expressed as treated/control at the dose of (2.5-20)mg/kg; IA = Inactive; type: functional, organism-based; in short: as §3
Mus musculus [10] = assay: In vivo antitumor activity was determined against P388 leukemia cells expressed as treated/control at the dose of 10 mg/kg; type: functional; in short: as §3
Mus musculus [11] = assay: In vivo antitumor activity was determined against P388 leukemia cells expressed as treated/control at the dose of 20 mg/kg; type: functional; in short: as §3
Mus musculus [12] = assay: In vivo antitumor activity was determined against P388 leukemia cells expressed as treated/control at the dose of 40 mg/kg; type: functional; in short: as §3
Mus musculus [13] = assay: In vivo antitumor activity was determined against P388 leukemia cells expressed as treated/control at the dose of 80 mg/kg; type: functional; in short: as §3

CCCN(CCC)CCCNc1[nH]cc(C)c2nc3ccncc3c1-2
K aff (Calf thymus DNA): 8000 M⁻¹
IC50 (L1210): 3.3 µM
T/C (Mus musculus [1]): inactive

CCN(CC)CCCN(C)c1[nH]cc(C)c2nc3ccncc3c1-2
K aff (Calf thymus DNA): 6000 M⁻¹
IC50 (L1210): 224 µM
T/C (Mus musculus [2]): inactive

CCCN(CCC)CCCNc1ncc(C)c2c1c1cnccc1n2C
K aff (Calf thymus DNA): 16000 M⁻¹
IC50 (L1210): 8.6 µM
T/C (Mus musculus [3]): inactive

Cc1cnc(NCCCN2CCCC2)c2c3cnccc3n(C)c12
K aff (Calf thymus DNA): 0.06
IC50 (L1210): 1.6 µM
T/C (Mus musculus [4]): inactive

CCN(CC)CCCCNc1ncc(C)c2c1c1cnccc1n2C
K aff (Calf thymus DNA): 40000 M⁻¹
T/C (Mus musculus [5]): inactive

CN(C)CCCNc1nccc2c1c1cnccc1n2C
K aff (Calf thymus DNA): 20000 M⁻¹
IC50 (L1210): 1.2 µM
T/C (Mus musculus [6]): inactive

CCN(CC)CCCNc1[nH]ccc2nc3ccncc3c1-2
K aff (Calf thymus DNA): 15000 M⁻¹
CC50 at 48 h [7]: 46 µM
T/C (Mus musculus [8]): Toxic
T/C (Mus musculus [9]): inactive

CCNCCCNc1ncc(C)c2c1c1cnccc1n2C
K aff (Calf thymus DNA): 50000 M⁻¹
IC50 (L1210): 3.8 µM
T/C (Mus musculus [10]): 127
T/C (Mus musculus [11]): 145
T/C (Mus musculus [12]): 138
T/C (Mus musculus [13]): 149

CCN(CC)CCNc1[nH]cc(C)c2nc3ccncc3c1-2
K aff (Calf thymus DNA): 12000 M⁻¹
IC50 (L1210): 19.5 µM
T/C (Mus musculus [8]): Toxic
T/C (Mus musculus [9]): inactive

Cc1cnc(NCCCN2CCCCC2)c2c3cnccc3n(C)c12
K aff (Calf thymus DNA): 0.06
IC50 (L1210): 3.6 µM
T/C (Mus musculus [4]): inactive
